Calls of active or inactive are those of the source.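 How the source made its calls: active means inhibition of 50% or more against any one of four protein arginine deiminase enzymes; inactive means the rest.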
Assays:
Experiment in all cases: single-point PAD isozyme panel inhibition – biochemical, colorimetric, BAEE substrate, recombinant enzymes, selectivity assay for PAD4 inhibitor project, late-stage follow-up (AID 588560)
[1] = target: Protein-arginine deiminase type-3 (Homo sapiens) (UniProt Q9ULW8); conditions: recombinant PAD1-4, BAEE citrulline colorimetric, 15 min; PAD3; at 10 µM; active compounds read high
Summary of the method: (§1)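 System: recombinant PAD1, PAD2, PAD3 or PAD4 enzyme, one isozyme per assay; times: 15 min preincubation and 15 min reaction at 37 °C; also added: 10 mM BAEE; signal: citrulline color absorbance at 540 nm; control set: DMSO-treated enzyme as uninhibited reference; measure: % inhibition versus DMSO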

[2] = target: Protein-arginine deiminase type-1 (Homo sapiens) (UniProt Q9ULC6); conditions: recombinant PAD1-4, BAEE citrulline colorimetric, 15 min; PAD1; at 10 µM; active compounds read high
Summary of the method: as §1

[3] = target: Protein-arginine deiminase type-2 (Homo sapiens) (UniProt Q9Y2J8); conditions: recombinant PAD1-4, BAEE citrulline colorimetric, 15 min; PAD2; at 10 µM; active compounds read high
Summary of the method: as §1

[4] = target: Protein-arginine deiminase type-4 (Homo sapiens) (UniProt Q9UM07); conditions: recombinant PAD1-4, BAEE citrulline colorimetric, 15 min; PAD4; at 10 µM; active compounds read high
Summary of the method: as §1

Sequence of Protein-arginine deiminase type-2 (Homo sapiens) (Q9Y2J8 whole entry, looked up): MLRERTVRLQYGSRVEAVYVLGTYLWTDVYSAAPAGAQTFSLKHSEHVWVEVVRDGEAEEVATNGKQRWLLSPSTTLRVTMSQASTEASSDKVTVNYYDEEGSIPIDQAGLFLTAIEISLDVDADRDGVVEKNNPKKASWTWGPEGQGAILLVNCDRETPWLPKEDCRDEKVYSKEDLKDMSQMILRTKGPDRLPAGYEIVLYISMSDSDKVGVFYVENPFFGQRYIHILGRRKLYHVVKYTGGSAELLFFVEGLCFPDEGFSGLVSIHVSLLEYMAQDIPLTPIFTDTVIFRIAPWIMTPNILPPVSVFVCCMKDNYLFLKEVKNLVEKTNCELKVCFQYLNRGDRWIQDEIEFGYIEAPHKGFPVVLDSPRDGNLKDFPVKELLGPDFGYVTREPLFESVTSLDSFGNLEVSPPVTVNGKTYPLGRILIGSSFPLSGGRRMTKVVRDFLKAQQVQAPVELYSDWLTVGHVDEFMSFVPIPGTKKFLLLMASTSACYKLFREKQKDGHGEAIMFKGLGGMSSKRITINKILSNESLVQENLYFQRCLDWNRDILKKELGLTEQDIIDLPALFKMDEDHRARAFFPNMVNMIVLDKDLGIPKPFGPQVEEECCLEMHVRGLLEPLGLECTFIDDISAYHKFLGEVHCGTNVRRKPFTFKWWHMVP
Sequence of Protein-arginine deiminase type-4 (Homo sapiens) (Q9UM07 whole entry, looked up): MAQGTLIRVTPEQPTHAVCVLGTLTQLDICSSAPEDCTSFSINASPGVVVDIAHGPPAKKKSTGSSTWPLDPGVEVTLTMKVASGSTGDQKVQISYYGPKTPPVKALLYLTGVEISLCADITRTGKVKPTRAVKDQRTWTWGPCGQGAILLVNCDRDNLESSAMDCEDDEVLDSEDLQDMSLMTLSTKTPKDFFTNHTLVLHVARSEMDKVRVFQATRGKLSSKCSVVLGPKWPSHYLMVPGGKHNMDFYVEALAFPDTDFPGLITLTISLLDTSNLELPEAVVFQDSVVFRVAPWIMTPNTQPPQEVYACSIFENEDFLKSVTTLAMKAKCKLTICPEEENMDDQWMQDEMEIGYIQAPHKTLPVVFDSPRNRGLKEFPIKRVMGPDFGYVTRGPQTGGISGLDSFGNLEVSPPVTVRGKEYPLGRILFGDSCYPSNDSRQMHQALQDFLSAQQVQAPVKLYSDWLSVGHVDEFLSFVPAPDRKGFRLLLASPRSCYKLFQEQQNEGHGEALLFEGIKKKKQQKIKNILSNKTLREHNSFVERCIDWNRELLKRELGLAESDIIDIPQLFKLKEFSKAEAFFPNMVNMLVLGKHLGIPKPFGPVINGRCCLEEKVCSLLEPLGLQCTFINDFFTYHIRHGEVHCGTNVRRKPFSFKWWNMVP
Sequence of Protein-arginine deiminase type-3 (Homo sapiens) (Q9ULW8 whole entry, looked up): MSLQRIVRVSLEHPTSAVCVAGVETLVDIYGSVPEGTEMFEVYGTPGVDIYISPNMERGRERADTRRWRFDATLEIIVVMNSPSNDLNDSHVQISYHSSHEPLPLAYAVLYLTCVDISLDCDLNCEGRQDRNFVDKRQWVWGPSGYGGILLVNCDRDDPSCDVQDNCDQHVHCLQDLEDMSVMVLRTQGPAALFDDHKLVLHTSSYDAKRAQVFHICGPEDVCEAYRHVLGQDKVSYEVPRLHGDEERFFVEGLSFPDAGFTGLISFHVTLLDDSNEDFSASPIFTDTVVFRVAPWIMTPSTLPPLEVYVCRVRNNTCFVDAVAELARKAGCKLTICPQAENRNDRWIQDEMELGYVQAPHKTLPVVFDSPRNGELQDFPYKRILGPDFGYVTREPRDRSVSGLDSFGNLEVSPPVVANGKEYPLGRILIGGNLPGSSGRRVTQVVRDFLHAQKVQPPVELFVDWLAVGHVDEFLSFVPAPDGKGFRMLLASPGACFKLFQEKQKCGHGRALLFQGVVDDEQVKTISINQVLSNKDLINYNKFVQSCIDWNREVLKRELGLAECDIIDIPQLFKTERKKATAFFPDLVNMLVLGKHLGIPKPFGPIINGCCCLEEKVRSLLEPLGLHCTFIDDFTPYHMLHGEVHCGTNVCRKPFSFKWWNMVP
Sequence of Protein-arginine deiminase type-1 (Homo sapiens) (Q9ULC6 whole entry, looked up): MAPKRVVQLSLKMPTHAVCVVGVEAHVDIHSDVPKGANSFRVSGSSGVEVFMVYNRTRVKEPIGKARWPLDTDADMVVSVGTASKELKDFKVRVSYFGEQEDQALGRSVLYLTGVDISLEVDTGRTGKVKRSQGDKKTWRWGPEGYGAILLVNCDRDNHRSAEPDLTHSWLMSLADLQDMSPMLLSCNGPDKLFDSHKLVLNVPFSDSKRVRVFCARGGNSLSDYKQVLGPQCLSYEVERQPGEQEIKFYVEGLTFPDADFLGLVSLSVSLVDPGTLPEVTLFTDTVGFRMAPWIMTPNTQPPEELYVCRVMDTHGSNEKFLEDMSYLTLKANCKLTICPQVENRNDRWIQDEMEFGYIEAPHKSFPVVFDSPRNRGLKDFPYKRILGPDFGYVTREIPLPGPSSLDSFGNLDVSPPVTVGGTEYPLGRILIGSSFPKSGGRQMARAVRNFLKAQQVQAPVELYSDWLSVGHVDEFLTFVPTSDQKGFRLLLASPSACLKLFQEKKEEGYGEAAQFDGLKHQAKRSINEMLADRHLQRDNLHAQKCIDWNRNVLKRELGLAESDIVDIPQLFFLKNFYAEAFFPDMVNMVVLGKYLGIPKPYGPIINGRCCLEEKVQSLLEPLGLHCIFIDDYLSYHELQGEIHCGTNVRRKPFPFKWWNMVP

| Compound | inhibition [1] | inhibition [2] | inhibition [3] | inhibition [4] |
| --- | --- | --- | --- | --- |
| O=C1C=C(Br)C(=O)c2ncccc21 | 76% | -17% (inactive) | 14% (inactive) | 56% |
| COC(=O)c1nc(C(C)=O)c2[nH]c3ccccc3c2c1C | -20% (inactive) | 5% (inactive) | -29% (inactive) | – |
| COC(=O)c1cc(-c2ccccc2)c(C(=O)OC)c(-c2ccc3ccccc3n2)n1 | 16% (inactive) | -20% (inactive) | -18% (inactive) | – |
| O=C1C(Br)=CC(=O)c2ncccc21 | 10% (inactive) | -57% (inactive) | 12% (inactive) | 10% (inactive) |
| COC(=O)c1nnc(C(=O)OC)c(-c2ccc3c([N+](=O)[O-])c(OC)ccc3n2)n1 | 18% (inactive) | -38% (inactive) | 7% (inactive) | – |
| COC1=C(Br)C(=O)c2nc(-c3ccccn3)ccc2C1=O | 100% | 50% | 62% | 91% |
| COc1ccc2nc(C#N)ccc2c1 | 8% (inactive) | -37% (inactive) | 35% (inactive) | – |
| NC1=CC(=O)c2cccnc2C1=O | 100% | 70% | 89% | 99% |
| COC1=C(I)C(=O)c2nc(C#N)ccc2C1=O | 98% | 60% | 63% | 97% |
| CCOC(=O)c1nc(C(=O)OCC)c(C(=O)OCC)c(-c2ccc(OC)c(OC)c2OCc2ccccc2)c1C | -7% (inactive) | -15% (inactive) | -31% (inactive) | – |
| NC1=CC(=O)c2ccc(-c3ccccn3)nc2C1=O | 90% | 73% | 101% | – |
| COC1=C(Br)C(=O)c2ncccc2C1=O | 7% (inactive) | 75% | 88% | – |
| COC(=O)c1nc(-c2ccc3c(n2)C(=O)C(Br)=CC3=O)c2[nH]c3ccccc3c2c1C | -16% (inactive) | -24% (inactive) | -15% (inactive) | – |
| O=C(O)c1cccc(-c2ccc3ccc(Br)c(OCc4ccccc4)c3n2)n1 | -7% (inactive) | -23% (inactive) | -18% (inactive) | – |
| COC(=O)c1cccc(-c2ccc3c(n2)C(=O)C(Br)=CC3=O)n1 | -43% (inactive) | 0% (inactive) | -26% (inactive) | – |
| NC1=CC(=O)c2ccc(-c3cccc(C(=O)O)n3)nc2C1=O | 97% | 71% | 85% | 98% |
| COC(=O)c1nc(C(=O)OC)c(N)c(-c2ccccc2Br)c1C | -30% (inactive) | -6% (inactive) | -22% (inactive) | – |
| COC(=O)c1nnc(C(=O)OC)c(-c2ccc3ccccc3n2)n1 | 24% (inactive) | -41% (inactive) | -13% (inactive) | – |
| COC(=O)c1nc(C(=O)OC)c(NC(C)=O)c(-c2ccccc2Br)c1C | -30% (inactive) | -20% (inactive) | -19% (inactive) | – |
| COC(=O)c1cccc(-c2ccc3c(n2)C(=O)C(N)=CC3=O)n1 | 84% | 75% | 92% | – |
| COC1=CC(=O)c2nc(C#N)ccc2C1=O | 99% | 68% | 88% | 97% |
| NC1=CC(=O)c2ccc(-c3cc(C(=O)O)ccc3N)nc2C1=O | 8% (inactive) | -13% (inactive) | -19% (inactive) | 13% (inactive) |
| O=C1C(O)=C(O)C(=O)c2ncccc21 | 96% | 39% (inactive) | 41% (inactive) | 83% |
| COc1ccc2nc(C#N)ccc2c1[N+](=O)[O-] | 16% (inactive) | -24% (inactive) | 2% (inactive) | – |
| NC1=C(N)C(=O)c2ccccc2C1=O | 44% (inactive) | 22% (inactive) | 28% (inactive) | 43% (inactive) |
| COc1ccc2ncccc2c1[N+](=O)[O-] | 19% (inactive) | -12% (inactive) | 17% (inactive) | – |
| COC(=O)c1nnc(C(=O)OC)c(-c2ccc3cc(OC)ccc3n2)n1 | 15% (inactive) | -21% (inactive) | -14% (inactive) | – |
| COC(=O)c1cccc(-c2ccc3ccc(Br)c(O)c3n2)n1 | -28% (inactive) | -5% (inactive) | -22% (inactive) | – |
| COC1=C(N)C(=O)c2ncccc2C1=O | 100% | 57% | 78% | 87% |
